Screening results from PubChem BioAssay.
In the library only some 1.5% were active in any assay of this set; here they are far more common.
SIAE inh = inhibitors of human sialic acid acetylesterase SIAE | Q9HAT2 | inhibition, % at 9.66 µM | SIAE FP-Rh probe binding, fluorescence polarization | 370,000 compounds, 0.69% hits | AID 1053197;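 active = inhibition above a cutoff: mean of compounds within the control limits plus 3 SD of those, cut at about 17% in these data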;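 also: 0% = plate median of compound wells and 100% = probe without SIAE protein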
HTRA1 inh = blocks human HTRA1 serine peptidase. recombinant HTRA1, FP-rhodamine activity-based probe, fluorescence polarization. inhibition, % at 5.96 µM. 340,000 compounds, 0.5% hits. AID 504803; in the data active = inhibition above about 36%;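 also: 0% = enzyme with DMSO and 100% = wells lacking enzyme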
Target sequence (Q92743 whole entry, looked up): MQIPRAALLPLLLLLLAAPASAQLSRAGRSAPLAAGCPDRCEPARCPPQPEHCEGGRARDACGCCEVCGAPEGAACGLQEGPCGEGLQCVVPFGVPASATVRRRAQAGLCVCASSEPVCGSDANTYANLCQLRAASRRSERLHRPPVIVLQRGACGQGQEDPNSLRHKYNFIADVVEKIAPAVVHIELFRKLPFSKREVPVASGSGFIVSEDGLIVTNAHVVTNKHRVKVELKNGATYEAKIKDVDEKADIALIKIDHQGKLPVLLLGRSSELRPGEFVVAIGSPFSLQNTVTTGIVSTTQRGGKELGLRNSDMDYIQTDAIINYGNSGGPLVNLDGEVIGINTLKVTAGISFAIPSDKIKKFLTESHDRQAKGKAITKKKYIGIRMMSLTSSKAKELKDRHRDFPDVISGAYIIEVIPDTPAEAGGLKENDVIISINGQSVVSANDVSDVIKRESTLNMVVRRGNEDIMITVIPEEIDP
DAGLB inh = diacylglycerol lipase beta (human) inhibition; AID 504411; 340,000 compounds, 0.059% hits; HEK293T DAGLB membrane lysate, EnzChek fluorogenic substrate; inhibition, % at 5.17 µM; in the data active = inhibition above about 34%;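 also: 0% = enzyme with vehicle and 100% = wells lacking enzyme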
mABHD4 FP = ABHD4 (mouse) inhibition, primary FP screen | 370,000 compounds, 0.54% hits | inhibition, % at 8.92 µM | AID 720543 | Q8VD66 | purified mABHD4, FP-Rh probe fluorescence polarization;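 active = inhibition exceeding the mean over every tested compound plus 3 SD, cut at about 30% in these data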;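 also: 0% = plate median of compound wells and 100% = S159A mutant with DMSO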
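System: mouse ABHD4 enzyme, wild type / Medium: HEPES pH 7.0, NaCl, Pluronic buffer / Reagent: FP-Rh activity-based fluorescent probe / Control set: S159A mutant high control, sample median low control / Detection: fluorescence polarization with parallel and perpendicular emission, 525/598 nm / Schedule: 45 min + 60 min at 25 °C / Compound dosing: 8.92 µM, single dose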
TCR CD3 inh = human TCR-CD3 binding inhibition; TAMRA-labeled TCR probe fluorescence, biochemical; inhibition, % at 9.4 µM; 360,000 compounds, 0.37% hits; in the data active = inhibition above about 19%;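 also: recombinant mutant TCR 2C K166C tagged with TAMRA read by polarization; 0% = receptor in buffer alone and 100% = receptor with positive control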
SIAE confirm = confirmation of human SIAE inhibitors; inhibition, % at 9.66 µM; shares compounds with SIAE inh; 2,300 compounds, 13% hits; SIAE FP-Rh activity-based probe, fluorescence polarization;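 active = mean inhibition of the replicates above the hit cutoff set in the primary screen, cut at about 17% in these data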;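 also: 0% = SIAE with DMSO and probe and 100% = probe without SIAE; inhibitors lower polarization as more probe stays unbound to SIAE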
The depositor's hits bear a star; . = not tested or not shown.

SMILES	SIAE inh	HTRA1 inh	DAGLB inh	mABHD4 FP	TCR CD3 inh	SIAE confirm
Cc1ccccc1NC(=O)OCCCN1C(=O)CCC12CCC(C)CC2 (configuration not stated)	0.8	.	.	6.1	.	.
Cc1ccc(NC(=O)COC(=O)CCc2ccccc2)c(Cl)c1	22.5*	-5.6	-13.9	4.6	-1.6	1.9
CC1=NN(c2ccccc2)C(=O)/C1=C\C=C1\N(C)c2ccccc2C1(C)C	0.4	4.1	20.8	1.8	-1.3	.
CC(Sc1ccc(Cl)cc1)C(=O)NCC(c1ccco1)N1CCCCC1 (configuration not stated)	62.6*	-10.7	1.1	-3.7	-2.1	-2.2
Cc1cccc(OCC(=O)O/N=C(\N)c2ccccn2)c1C	31.4*	-8.2	-2.0	-7.8	0.1	-7.1
N#Cc1c(/N=C/c2cccnc2)sc2c1CCCC2	21.7*	.	.	5.8	6.7	-0.6
COc1ccccc1NC(=O)c1ccc(-n2ccnc2)c([N+](=O)[O-])c1	24.3*	4.0	1.4	5.3	-3.2	7.9
Cc1ccc(OCCC(=O)OCC(=O)Nc2ccc(C)cc2Cl)cc1	-6.7	-1.2	-5.4	-19.0	-4.7	.
Cc1c(N)cccc1N	2.6	18.0	-0.4	1.9	-3.8	.
CCN1C[C@@H]2[C@@H]3C(=O)N(C)C(=O)[C@@H]3[C@](Cc3ccccc3)(C1=O)N2C(=O)c1ccc(C(C)(C)C)cc1	21.1*	-2.3	3.6	0.5	5.1	0.5
CCNC(=S)NN=C1c2ccccc2-c2ccccc21	24.1*	-33.0	-7.0	-1.4	-2.6	4.0
COC(=O)c1ccc2c(=O)n(Cc3ccco3)c(SCC(=O)Nc3ccc(C)c(Cl)c3)nc2c1	4.6	2.9	-1.5	-0.4	2.5	.
O=C1/C(=C\c2ccco2)SC(=S)N1c1ccccc1	24.8*	11.5	-3.8	18.4	1.5	3.9
CC(=O)c1cccc(NC(=S)NC2CCCCC2)c1	18.9*	7.2	4.2	4.6	-1.8	-1.1
COC(=O)[C@]12C[C@H](CC(=O)NCc3ccc(OC)c(OC)c3)C(=O)N(Cc3ccccc3)C1=C[C@H](COCc1ccccc1)O[C@@H]2C	0.9	.	.	-2.3	.	.
COc1ccc(Nc2nc(NCc3ccco3)nc(N/N=C/c3ccc(O)cc3)n2)cc1	28.5*	17.4	0.0	7.8	3.8	3.5
CCN(CC)CCOc1nc(C)nc2c1oc1ccccc12	17.7*	-3.3	-0.5	0.4	0.1	2.7
CCCCN1CCc2c(c3ccccc3n2Cc2ccccc2)C1	0.9	-4.3	1.2	3.7	-1.7	.
Cc1ccc(NC(=O)CN2C(=O)NC(C)(CCc3ccccc3)C2=O)cc1 (configuration not stated)	0.9	-8.8	-3.6	-1.1	1.1	.
Cc1nc(NN)c2c3c(sc2n1)COC(C)(C)C3	26.6*	2.1	1.0	4.5	-2.7	3.1
CC1Cc2nc(SCC(=O)NCc3ccccc3)n(Cc3ccccc3)c(=O)c2S1 (configuration not stated)	17.3*	-4.1	-1.2	4.9	1.6	1.6
Cc1cc(/C=C(\C#N)C(=O)Nc2ccccc2)c(C)n1-c1cccnc1	1.2	-9.6	0.4	-3.6	-6.8	.
N#C/C(=C\Nc1ccccc1O)c1nc2ccccc2o1	17.8*	-12.8	0.2	17.6	4.5	-10.2
O=C(NNC(=S)NC(=O)c1ccc(F)cc1)c1cccnc1	3.4	6.1	-0.5	4.2	8.7	.
COC(=O)c1cc2c(c3c4cc(OC)ccc4n(S(=O)(=O)c4ccc(OC)cc4)c13)C(=O)N(Cc1ccc(N(C)C)cc1)C2	-0.3	.	.	0.9	1.7	.
SMILES	SIAE inh	HTRA1 inh	DAGLB inh	mABHD4 FP	TCR CD3 inh	SIAE confirm
CCCN(C(=O)CCc1cn(CCC)c2ccccc12)c1ccc(N(C)c2ccccn2)cc1	15.8	.	.	6.8	-5.2	.
CCOC(=O)C1=C(C(=O)OCC)C2N(Cc3ccc(C(F)(F)F)cc3)c3ccccc3[C@@]23C[C@@H](C(=O)OC)N(S(=O)(=O)c2ccccc2C)C3=N1 (some centres not stated)	-7.3	.	.	-4.3	1.2	.
COc1ccc(C(=O)Nc2ccc(Nc3ccccc3)cc2)cc1[N+](=O)[O-]	18.7*	11.7	6.1	3.1	-0.3	7.0
COc1ccc(CNc2ccc(N3CCOCC3)cc2)cc1	2.1	24.2	1.5	14.8	-4.4	.
CC(C)c1ccc(OCC(=O)NC2CC(C)(C)NC(C)(C)C2)c(Br)c1	18.3*	2.5	0.8	3.2	9.4	-4.2
CCOc1ccc(OCC(O)CNC2CCN(Cc3ccccc3)CC2)cc1 (configuration not stated)	3.1	1.1	2.8	-2.0	-8.9	.
COc1cc(/C=N/Nc2ccc(C(F)(F)F)cn2)cc(OC)c1O	17.6*	10.6	1.9	16.8	1.0	7.5
COc1ccc(/C(C)=N/NC(=O)c2nnn(-c3nonc3N)c2CN(C)c2ccccc2)cc1	-2.8	-12.0	1.1	-6.3	4.6	.
Cc1ccc(-n2c(COc3ccccc3)nnc2SCC(=O)Nc2ccc3c(c2)OCO3)cc1	-2.5	.	.	-7.5	.	.
Cc1ccc(C(=O)N/C(=C/c2ccc(Cl)cc2)C(=O)NCC2CCCO2)cc1 (configuration not stated)	29.4*	1.4	0.2	1.1	-2.2	-4.0
Cc1c(CCC(=O)NCCCn2ccnc2)c(=O)oc2cc3occ(C(C)(C)C)c3cc12	18.2*	1.1	1.4	11.9	-4.8	0.7
CCCCCCCCN1C(=O)[C@@H](CC(=O)NCc2ccc(C)o2)C[C@@]2(C(=O)OC)C1=C[C@H](C1CCCC1)O[C@@H]2C	-1.6	.	.	-2.9	1.1	.
COC(=O)c1cc2c(c3c4cc(OC)ccc4n(S(=O)(=O)c4ccc(C)cc4)c13)C(=O)N(C)C2	-1.1	.	.	-4.9	2.2	.
Cc1ccccc1/C=N/Nc1nc2ccccc2[nH]1	1.3	1.6	2.5	15.9	-4.5	.
CCCCNc1c(-c2cccc(-c3ccc(OC)cc3)c2)nc2cc(C)ccn12	21.8*	13.0	-4.4	28.8	-0.1	14.9
O=[n+]1c2c(n([O-])c3cc(F)ccc31)CCCC2	4.2	10.6	0.1	4.1	6.3	.
Brc1ccc(CN2CCN(c3ncc(Cc4ccccc4)cn3)CC2)cc1	0.8	.	.	-0.9	-1.3	.
CC1(C)CC(=O)C2=C(C1)N(c1ccc(F)cc1)C(N)=C(C#N)C2c1cccs1 (configuration not stated)	30.8*	-14.3	-3.0	-6.2	-5.1	-4.5
